{"source": "paper PMC7064934", "about": "(Environmental Toxicology and Chemistry, 2019)", "key": {"[1]": {"tested_on": "Eisenia andrei", "experiment": "Earthworm reproduction test", "format": "in vivo", "procedure,_shortened": "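Clitellate 2-mo synchronized worms acclimatized 24 h in clean soil, washed and weighed. Ten per ~600 g spiked LUFA 2.2 soil (nominal 0.04–10.0 mg a.s./kg dry soil, pure or formulation), 4 replicates, horse manure as food, 20 ± 2 °C, 75% RH. Survival and weight change read on day 28. Juveniles extracted on day 56 in a 60 °C water bath. Log-logistic LC50/EC50 fitted on nominal concentrations.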"}, "[2]": {"tested_on": "E. fetida", "conditions": "cited from earlier work"}, "[3]": {"conditions": "octanol/water partition coefficient at pH 7, 20 °C; ref University of Hertfordshire 2018; cited from earlier work"}, "[4]": {"tested_on": "Folsomia candida", "experiment": "Collembolan reproduction test", "format": "in vivo", "conditions": "F. candida; for Times more toxic to survival than its commercial formulation: pure compound vs formulation (LC50)", "procedure,_shortened": "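LUFA 2.2 soil spiked with aqueous pure compound or commercial formulation to 50% WHC; nominal control and 0.04–10.0 mg a.s./kg dry soil. Ten 10–12-d-old synchronized juveniles per 30 g soil, 5 replicates, weekly yeast and water top-up. Held 28 d at 20 ± 2 °C, 75% RH. Animals counted by flotation and image analysis. Log-logistic LC50/EC50 fitted on nominal concentrations.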"}, "[5]": {"tested_on": "earthworm", "conditions": "survival; ref National Registration Authority for Agricultural and Veterinary Chemicals (2001); cited from earlier work"}, "[6]": {"format": "physicochemical", "conditions": "E. andrei test soil, nominal 10 thiamethoxam, t=56 days", "procedure,_shortened": "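Soil (5 g) sampled from replicate jar 4 on days 0, 28 and/or 56 and stored at –20 °C. Extracted by QuEChERS and analysed by reverse-phase LC–MS/MS at an external lab; detection limit 0.01 mg a.s./kg dry soil. Soils were also screened for the parent's conversion product. DT50 derived as ln(2)/k from first-order decay without lag.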"}}, "data": [{"smiles": "C/C(=N\\C#N)N(C)Cc1ccc(Cl)nc1", "note": "[Acetamiprid, acetamiprid]", "values": [{"measurement": "Times more toxic to the survival of the earthworms compared with thiacloprid", "setting": "[1]; E. andrei, LC50 comparison", "value": 10}, {"measurement": "EC50s", "setting": "[2]; ref Wang et al. (2012), Ge et al. (2018), Wang et al. (2015)", "value": "approximately 0.30 mg a.s/kg dry soil"}, {"measurement": "Log K OW", "setting": "[3]", "value": 0.8}, {"measurement": "Times more toxic to survival than its commercial formulation", "setting": "[4]", "value": 3}, {"measurement": "Times more toxic to survival than its commercial formulation", "setting": "[4]; listed as acetamiprid", "value": 4}]}, {"smiles": "CN/C(=N\\[N+](=O)[O-])NCc1cnc(Cl)s1", "note": "[Clothianidin, clothianidin]", "values": [{"measurement": "Log K OW", "setting": "[3]", "value": 0.95}, {"measurement": "Times more toxic than thiacloprid", "setting": "[4]; LC50 comparison", "value": "approximately 100"}]}, {"smiles": "O=[N+]([O-])NC1=NCCN1Cc1ccc(Cl)nc1", "note": "[Imidacloprid, imidacloprid]", "values": [{"measurement": "Times more toxic to reproduction than its commercial formulation", "setting": "[4]; pure compound vs formulation (EC50)", "value": 4}]}, {"smiles": "N#C/N=C1\\SCCN1Cc1ccc(Cl)nc1", "note": "[Thiacloprid, thiacloprid]", "values": [{"measurement": "LC50", "setting": "[2]; ref Feng et al. (2015)", "value": 8.43, "unit": "mg/kg"}, {"measurement": "Times more toxic to reproduction than to survival", "setting": "[4]", "value": "approximately 3"}]}, {"smiles": "CN1COCN(Cc2cnc(Cl)s2)/C1=N\\[N+](=O)[O-]", "note": "[Thiamethoxam, thiamethoxam]", "values": [{"measurement": "Toxicity to E. andrei at the concentrations tested (in words)", "setting": "[1]; highest concentration tested 10 mg a.s./kg dry soil, survival and reproduction", "value": "no toxicity"}, {"measurement": "LC50, acute toxicity tests (14 d)", "setting": "[5]", "value": "> 1000", "unit": "mg a.s./kg dry soil"}, {"measurement": "Log K OW", "setting": "[3]", "value": "–0.13"}, {"measurement": "Concentration of clothianidin measured (conversion product of thiamethoxam)", "setting": "[6]", "value": 0.09, "unit": "mg a.s./kg dry soil"}]}]}
